The target in data set [1] is Leucine-rich repeat serine/threonine-protein kinase 2 (Homo sapiens, UniProt Q5S007). The experiment in a line: Inhibition of full length LRRK2 (unknown origin) expressed in HEK293 cells assessed as reduction in S935 phosphorylation incubated for 90 mins by ELISA method. The data set is classed as cell-based. (An ELISA detects its analyte on a solid surface through an enzyme-linked reagent.)

Data set [2] in a line: Cmax in rat at 5 mg/kg, po. The data set is classed as ADME, organism-based. Set-up: dose 5 mg/kg, route oral. As to conditions: in vivo.
The nature of data set [3]: Tmax in rat at 5 mg/kg, po. Further details: dose 5 mg/kg, route oral. As to conditions: in vivo. Type of data set: ADME, organism-based.
Data set [4] is described as follows: Half life in rat at 5 mg/kg, po. Type of data set: ADME, organism-based. Further details: dose 5 mg/kg, route oral. As to conditions: in vivo.
For data set [5], the system named is Rattus norvegicus. Kind of data set: Volume of distribution at steady state in rat at 5 mg/kg, po. Type of data set: ADME, organism-based. Set-up: dose 5 mg/kg, route oral. As to conditions: in vivo.
The nature of data set [6]: Tmax in dog at 5 mg/kg, po. As to conditions: in vivo. Type of data set: ADME, organism-based, Canis lupus familiaris. Set-up: dose 5 mg/kg, route oral.
Data set [7] in a line: AUC in non-human primate at 5 mg/kg, po. Type of data set: ADME, organism-based. Further details: dose 5 mg/kg, route oral. As to conditions: monkey, plasma.
A short description of data set [8]: Volume of distribution at steady state in non-human primate at 5 mg/kg, po. Type of data set: ADME, organism-based. Set-up: dose 5 mg/kg, route oral. As to conditions: monkey, in vivo.
Data set [9] can be described thus: Oral bioavailability in non-human primate at 5 mg/kg. The data set is classed as ADME, organism-based. As to conditions: monkey, in vivo.
The test system of data set [10] is Mus musculus. Kind of data set: Inhibition of wild type LRRK2 […] phosphorylation in BAC-transgenic C57BL/6J mouse kidney at 3 to 100 mg/kg, sc measured after 90 mins post dose. The data set is classed as functional. As to conditions: dose mg/kg 3-100; route subcutaneous. The essentials: (§1)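 Mice given compound subcutaneously in 10% NMP/20% SBECD vehicle: four-month-old C57BL/6J (wild type) or seven-month-old LRRK2 BAC-Tg G2019S. Tissues collected 90 min after dose. pS935, and pS1292 (custom antibody) in transgenic brain, read by Western blot of brain/kidney lysates against vehicle controls. Mean ± SEM.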

The subject of data set [11] is Mus musculus. The experiment in a line: Inhibition of LRRK2 […] mutant […] phosphorylation in BAC-transgenic mouse at 3 to 100 mg/kg, sc measured after 90 mins post dose. The data set is classed as functional. As to conditions: dose mg/kg 3-100; route subcutaneous. Summed up:
as §1

Data set [12] has as its system Mus musculus. The experiment in a line: Inhibition of LRRK2 […] mutant S1292 phosphorylation in BAC-transgenic mouse at 3 to 100 mg/kg, sc measured after 90 mins post dose. Type of data set: functional. As to conditions: dose mg/kg 3-100; route subcutaneous. The essentials: as §1
Data set [13] is described as follows: Toxicity in Wistar Han rat at 6 to 60 mg/kg, po bid for 14 days. The data set is classed as organism-based. As to conditions: in vivo. Further details: dose 6-60 mg/kg, route oral. Summed up: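 Exploratory 14-day study in Wistar Han rats (200–300 g, 8–11 weeks old at start). Dosing was by oral gavage twice daily in 10% propylene glycol/20% PEG400/70% 9.5% methocellulose. Unbound plasma exposure was measured on days 1 and 11. Endpoints were RBC parameters, electrolytes, food consumption, body weight, clinical chemistry, urinary renal biomarkers and kidney appearance.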

The nature of data set [14]: Drug coverage index, ratio of average concentration ( 0 to 24 hrs) in Wistar Han rat at 6 to 60 mg/kg, po bid for 14 days to IC50 for LRRK2 […] phosphorylation in Wistar Han rat brain at 6 to 60 mg/kg, po bid for 14 days. The data set is classed as ADME, organism-based. As to conditions: in vivo. Summed up:
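Wistar Han rats (200–300 g, 8–11 weeks old) were dosed by oral gavage twice daily for 14 days. Vehicle was 10% propylene glycol/20% PEG400/70% 9.5% methocellulose.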

In data set [15] the test system is Rattus norvegicus. The experiment in a line: Toxicity in Wistar Han rat assessed as changes in RBC parameters at 6 to 60 mg/kg, po bid for 14 days. Type of data set: organism-based. Set-up: dose 6-60 mg/kg, route oral. As to conditions: in vivo, 336 h. The essentials:
(§2)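 Wistar Han rats (200–300 g, 8–11 weeks) dosed by oral gavage twice daily for 14 days. Vehicle: 10% propylene glycol/20% PEG400/70% methylcellulose solution. RBC parameters, electrolytes, food consumption, body weight, clinical chemistry and urinary biomarkers recorded.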

In data set [16] the test system is Rattus norvegicus. The experiment in a line: Toxicity in Wistar Han rat assessed as changes in food consumption at 6 to 60 mg/kg, po bid for 14 days. The data set is classed as organism-based. Set-up: dose 6-60 mg/kg, route oral. As to conditions: in vivo, 336 h. Summed up:
as §2

Data set [17] deals with Rattus norvegicus. Kind of data set: Toxicity in Wistar Han rat assessed as changes in body weight at 6 to 60 mg/kg, po bid for 14 days. The data set is classed as organism-based. Further details: dose 6-60 mg/kg, route oral. As to conditions: in vivo, 336 h. Summed up: as §2
The subject of data set [18] is Rattus norvegicus. Kind of data set: fCmax in Wistar Han rat at 6 mg/kg, po bid for 14 days. Type of data set: ADME, organism-based. Set-up: dose 6 mg/kg, route oral. As to conditions: in vivo, 336 h.
Data set [19] relates to Rattus norvegicus. The experiment in a line: fAUC in Wistar Han rat at 6 mg/kg, po bid for 14 days. The data set is classed as ADME, organism-based. As to conditions: in vivo, 336 h. Further details: dose 6 mg/kg, route oral. Summed up:
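Wistar Han rats dosed orally twice daily in 10% propylene glycol/20% PEG400/methylcellulose vehicle. Unbound plasma exposure measured on days 1 and 11.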

A short description of data set [20]: Apparent permeability from apical to basolateral side by cell based assay. Type of data set: physicochemical. As to conditions: not told.
Data set [21] deals with Tyrosine-protein kinase JAK1 (Homo sapiens, UniProt P23458). Kind of data set: Inhibition of JAK1 (JH1 domain-catalytic) (unknown origin) at 1 uM.
Chain of Tyrosine-protein kinase JAK1 (P23458 whole entry, the tested form may be a part): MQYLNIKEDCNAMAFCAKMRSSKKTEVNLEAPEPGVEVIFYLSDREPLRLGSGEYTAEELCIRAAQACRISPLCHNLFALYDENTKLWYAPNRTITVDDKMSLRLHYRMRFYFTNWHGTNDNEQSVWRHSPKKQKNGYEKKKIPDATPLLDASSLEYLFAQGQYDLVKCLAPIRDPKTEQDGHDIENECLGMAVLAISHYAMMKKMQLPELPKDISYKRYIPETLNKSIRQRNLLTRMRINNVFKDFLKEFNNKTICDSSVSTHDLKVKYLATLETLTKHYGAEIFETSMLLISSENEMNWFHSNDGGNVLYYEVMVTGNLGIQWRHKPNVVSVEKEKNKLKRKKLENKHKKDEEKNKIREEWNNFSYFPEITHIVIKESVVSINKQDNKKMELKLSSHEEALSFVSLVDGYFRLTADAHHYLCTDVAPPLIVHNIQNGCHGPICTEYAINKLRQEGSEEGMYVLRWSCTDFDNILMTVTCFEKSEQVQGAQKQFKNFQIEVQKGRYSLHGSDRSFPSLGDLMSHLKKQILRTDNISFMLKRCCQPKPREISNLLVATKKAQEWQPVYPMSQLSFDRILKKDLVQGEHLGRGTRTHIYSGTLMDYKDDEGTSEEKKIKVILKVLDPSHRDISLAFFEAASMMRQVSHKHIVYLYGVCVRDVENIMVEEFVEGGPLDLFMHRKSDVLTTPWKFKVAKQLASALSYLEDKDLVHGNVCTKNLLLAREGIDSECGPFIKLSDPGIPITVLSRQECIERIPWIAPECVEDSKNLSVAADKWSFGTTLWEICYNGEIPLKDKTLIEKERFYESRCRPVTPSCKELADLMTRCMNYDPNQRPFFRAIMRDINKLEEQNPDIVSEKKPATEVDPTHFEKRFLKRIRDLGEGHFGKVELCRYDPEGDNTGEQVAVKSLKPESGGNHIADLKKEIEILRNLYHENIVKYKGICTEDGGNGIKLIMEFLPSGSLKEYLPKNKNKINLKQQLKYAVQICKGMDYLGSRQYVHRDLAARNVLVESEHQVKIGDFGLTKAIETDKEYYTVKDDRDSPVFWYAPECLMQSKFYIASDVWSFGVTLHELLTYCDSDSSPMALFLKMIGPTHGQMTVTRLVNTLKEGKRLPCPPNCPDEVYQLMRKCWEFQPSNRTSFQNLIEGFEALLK
Data set [22] addresses Tyrosine-protein kinase JAK2 (Homo sapiens, UniProt O60674). The experiment in a line: Inhibition of JAK2 (JH1 domain-catalytic) (unknown origin) at 1 uM.
For data set [23], the target named is T1, Tyrosine-protein kinase JAK3 (Homo sapiens) (UniProt P52333).
T1 sequence (whole entry): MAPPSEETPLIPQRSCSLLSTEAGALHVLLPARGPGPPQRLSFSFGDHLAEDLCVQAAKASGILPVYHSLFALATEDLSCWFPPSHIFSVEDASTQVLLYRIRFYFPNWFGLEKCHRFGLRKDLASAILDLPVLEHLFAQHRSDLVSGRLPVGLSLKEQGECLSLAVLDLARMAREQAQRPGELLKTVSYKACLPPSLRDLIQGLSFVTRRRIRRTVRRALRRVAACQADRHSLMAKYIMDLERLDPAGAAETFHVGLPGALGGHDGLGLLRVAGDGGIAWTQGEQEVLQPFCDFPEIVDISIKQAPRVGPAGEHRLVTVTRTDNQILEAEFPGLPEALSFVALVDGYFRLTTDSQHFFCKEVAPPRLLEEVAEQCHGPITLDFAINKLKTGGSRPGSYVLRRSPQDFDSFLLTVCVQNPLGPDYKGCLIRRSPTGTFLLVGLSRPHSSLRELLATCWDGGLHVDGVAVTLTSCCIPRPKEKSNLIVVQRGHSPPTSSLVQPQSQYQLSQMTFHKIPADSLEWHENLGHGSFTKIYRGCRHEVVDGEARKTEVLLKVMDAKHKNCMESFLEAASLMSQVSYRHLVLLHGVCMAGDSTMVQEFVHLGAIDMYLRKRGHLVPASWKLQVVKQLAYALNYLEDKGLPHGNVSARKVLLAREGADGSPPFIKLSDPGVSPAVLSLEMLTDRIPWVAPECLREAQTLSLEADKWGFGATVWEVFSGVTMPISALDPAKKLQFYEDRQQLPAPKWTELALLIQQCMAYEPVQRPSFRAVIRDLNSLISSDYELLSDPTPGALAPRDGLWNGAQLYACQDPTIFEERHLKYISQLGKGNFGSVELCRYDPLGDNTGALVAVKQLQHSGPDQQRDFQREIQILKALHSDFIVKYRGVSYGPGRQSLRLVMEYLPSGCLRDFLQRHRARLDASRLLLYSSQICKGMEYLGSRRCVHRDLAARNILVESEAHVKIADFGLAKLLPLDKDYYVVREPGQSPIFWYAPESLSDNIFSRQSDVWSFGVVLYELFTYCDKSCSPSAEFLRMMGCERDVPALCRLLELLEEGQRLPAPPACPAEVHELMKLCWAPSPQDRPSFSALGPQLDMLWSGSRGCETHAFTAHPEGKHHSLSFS
The experiment in a line: Inhibition of JAK3 (JH1 domain-catalytic) (unknown origin) at 1 uM.

Activity calls are given as the source filed them. The calls are words filed in the database; no cut-off is given here. A value given as a limit tells only on which side of the number the result lay.

Chain of Leucine-rich repeat serine/threonine-protein kinase 2 (Q5S007 whole entry): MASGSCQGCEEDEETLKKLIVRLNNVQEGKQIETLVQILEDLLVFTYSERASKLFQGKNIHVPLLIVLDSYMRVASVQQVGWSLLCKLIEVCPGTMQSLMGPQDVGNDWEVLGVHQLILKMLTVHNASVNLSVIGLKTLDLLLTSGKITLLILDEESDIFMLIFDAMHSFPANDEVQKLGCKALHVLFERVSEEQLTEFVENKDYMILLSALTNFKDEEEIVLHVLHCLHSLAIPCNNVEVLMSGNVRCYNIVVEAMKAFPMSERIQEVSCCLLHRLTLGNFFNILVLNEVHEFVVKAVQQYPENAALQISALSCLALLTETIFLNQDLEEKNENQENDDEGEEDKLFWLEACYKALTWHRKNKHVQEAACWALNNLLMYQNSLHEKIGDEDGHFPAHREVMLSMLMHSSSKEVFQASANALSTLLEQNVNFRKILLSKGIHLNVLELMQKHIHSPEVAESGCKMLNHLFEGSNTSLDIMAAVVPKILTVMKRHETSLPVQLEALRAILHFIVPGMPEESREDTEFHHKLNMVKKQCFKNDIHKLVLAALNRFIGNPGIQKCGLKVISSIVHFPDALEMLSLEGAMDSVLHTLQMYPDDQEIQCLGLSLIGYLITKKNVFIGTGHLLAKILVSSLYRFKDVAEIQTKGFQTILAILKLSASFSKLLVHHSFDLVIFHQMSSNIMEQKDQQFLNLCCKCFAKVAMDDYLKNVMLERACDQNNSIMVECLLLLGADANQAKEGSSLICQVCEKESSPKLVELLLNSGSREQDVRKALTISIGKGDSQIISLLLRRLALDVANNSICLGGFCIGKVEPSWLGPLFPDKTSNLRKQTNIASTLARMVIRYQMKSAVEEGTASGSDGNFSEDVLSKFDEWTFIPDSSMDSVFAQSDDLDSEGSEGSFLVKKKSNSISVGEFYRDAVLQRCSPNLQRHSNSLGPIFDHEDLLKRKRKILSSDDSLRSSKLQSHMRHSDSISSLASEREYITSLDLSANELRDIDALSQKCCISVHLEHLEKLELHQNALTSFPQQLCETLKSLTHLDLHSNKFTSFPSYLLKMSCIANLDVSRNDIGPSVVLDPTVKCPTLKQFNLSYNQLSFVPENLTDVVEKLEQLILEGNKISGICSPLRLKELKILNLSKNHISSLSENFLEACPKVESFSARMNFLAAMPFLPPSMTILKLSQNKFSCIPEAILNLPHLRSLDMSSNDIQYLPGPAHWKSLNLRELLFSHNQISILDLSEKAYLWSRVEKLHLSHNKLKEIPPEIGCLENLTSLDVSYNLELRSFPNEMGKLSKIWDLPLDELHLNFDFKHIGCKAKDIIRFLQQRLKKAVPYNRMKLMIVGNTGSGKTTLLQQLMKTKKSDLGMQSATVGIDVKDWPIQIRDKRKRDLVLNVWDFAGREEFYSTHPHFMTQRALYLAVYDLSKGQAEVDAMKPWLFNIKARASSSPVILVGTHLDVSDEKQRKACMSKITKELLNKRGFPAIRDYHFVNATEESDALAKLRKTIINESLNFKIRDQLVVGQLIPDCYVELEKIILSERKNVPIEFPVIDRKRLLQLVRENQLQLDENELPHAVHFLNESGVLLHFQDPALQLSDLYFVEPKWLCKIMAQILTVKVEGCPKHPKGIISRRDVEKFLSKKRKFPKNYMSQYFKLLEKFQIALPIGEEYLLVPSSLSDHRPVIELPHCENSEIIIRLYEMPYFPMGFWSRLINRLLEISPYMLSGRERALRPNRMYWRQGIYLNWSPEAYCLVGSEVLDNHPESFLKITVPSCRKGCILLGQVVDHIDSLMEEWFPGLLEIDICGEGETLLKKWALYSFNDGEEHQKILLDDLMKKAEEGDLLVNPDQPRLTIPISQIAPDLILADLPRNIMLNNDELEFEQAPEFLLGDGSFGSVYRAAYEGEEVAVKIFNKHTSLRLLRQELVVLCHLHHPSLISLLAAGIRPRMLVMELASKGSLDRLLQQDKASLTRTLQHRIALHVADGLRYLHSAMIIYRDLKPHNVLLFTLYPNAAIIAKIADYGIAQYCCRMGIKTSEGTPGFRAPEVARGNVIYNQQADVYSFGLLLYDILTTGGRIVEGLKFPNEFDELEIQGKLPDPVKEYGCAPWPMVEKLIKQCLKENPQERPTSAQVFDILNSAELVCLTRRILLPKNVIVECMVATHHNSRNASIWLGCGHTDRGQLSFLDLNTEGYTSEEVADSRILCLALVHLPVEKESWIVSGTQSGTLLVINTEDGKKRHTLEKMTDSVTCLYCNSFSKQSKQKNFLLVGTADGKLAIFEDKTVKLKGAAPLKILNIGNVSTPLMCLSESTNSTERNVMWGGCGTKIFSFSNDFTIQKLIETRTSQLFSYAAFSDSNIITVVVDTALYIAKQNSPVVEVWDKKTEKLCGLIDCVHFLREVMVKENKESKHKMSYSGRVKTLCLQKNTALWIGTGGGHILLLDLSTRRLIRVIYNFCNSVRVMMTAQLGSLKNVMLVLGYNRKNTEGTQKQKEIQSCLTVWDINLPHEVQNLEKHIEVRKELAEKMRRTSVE
Chain of Tyrosine-protein kinase JAK2 (O60674 whole entry, the tested form may be a part): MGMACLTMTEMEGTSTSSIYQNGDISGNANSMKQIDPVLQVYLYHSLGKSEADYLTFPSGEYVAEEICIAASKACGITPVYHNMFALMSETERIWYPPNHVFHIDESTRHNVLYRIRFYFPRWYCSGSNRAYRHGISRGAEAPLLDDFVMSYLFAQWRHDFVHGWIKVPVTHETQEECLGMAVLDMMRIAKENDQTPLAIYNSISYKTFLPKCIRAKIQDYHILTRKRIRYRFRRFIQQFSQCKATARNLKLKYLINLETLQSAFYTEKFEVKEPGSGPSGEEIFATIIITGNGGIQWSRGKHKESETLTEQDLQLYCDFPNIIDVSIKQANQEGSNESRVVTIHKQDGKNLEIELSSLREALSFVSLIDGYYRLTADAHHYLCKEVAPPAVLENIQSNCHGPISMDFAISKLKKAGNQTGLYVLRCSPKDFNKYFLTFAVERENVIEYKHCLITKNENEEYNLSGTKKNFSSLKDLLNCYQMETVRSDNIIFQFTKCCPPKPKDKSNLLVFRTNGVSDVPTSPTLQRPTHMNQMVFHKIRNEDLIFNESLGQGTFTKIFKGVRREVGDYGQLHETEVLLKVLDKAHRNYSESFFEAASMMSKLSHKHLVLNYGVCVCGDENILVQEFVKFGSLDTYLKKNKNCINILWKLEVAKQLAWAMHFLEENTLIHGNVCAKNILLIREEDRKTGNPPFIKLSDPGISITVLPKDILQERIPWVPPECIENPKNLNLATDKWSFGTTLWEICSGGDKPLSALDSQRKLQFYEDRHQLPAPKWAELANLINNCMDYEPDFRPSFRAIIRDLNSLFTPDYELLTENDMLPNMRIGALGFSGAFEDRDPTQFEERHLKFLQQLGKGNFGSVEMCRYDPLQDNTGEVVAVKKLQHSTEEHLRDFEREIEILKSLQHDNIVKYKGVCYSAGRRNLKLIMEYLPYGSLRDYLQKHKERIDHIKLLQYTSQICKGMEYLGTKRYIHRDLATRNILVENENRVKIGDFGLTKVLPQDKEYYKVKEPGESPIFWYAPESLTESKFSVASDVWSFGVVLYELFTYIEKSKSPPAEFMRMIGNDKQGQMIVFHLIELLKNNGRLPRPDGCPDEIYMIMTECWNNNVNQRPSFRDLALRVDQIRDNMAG

By IC50 is commonly meant the midpoint of a concentration-inhibition curve. By Cmax is commonly meant the maximum level reached in the sampled fluid or tissue. A word on the Tmax: it is the time at which the peak concentration occurs. A word on the half-life: it is how long it takes for the measured level to halve. Lower therefore signals rapid decline. One may read the AUC as concentration integrated over time. Read a high AUC as high exposure. The term bioavailability denotes dose-corrected exposure relative to a reference, in per cent. Lower therefore signals little systemic uptake. Broadly, the Papp A→B is how fast a substance crosses the layer from the apical side. As to `N#Cc1cccc(-c2c[nH]c3ncnc(N4CCOCC4)c23)c1`, the IC50 in data set [1] was determined as 25 nM. Further, in data set [2], the peak level (Cmax) was 181 ng/mL. Moreover, the Tmax in data set [3] came to 30 min; in data set [6], 22.8 min. In data set [4], this compound showed a half-life of 373 min. The Vdss in data set [5] came to 1.83 L/kg; in data set [8], 1.06 L/kg. In addition, the AUC in data set [7] was 78 ng·h/mL. In data set [9], this compound had a bioavailability of 3.5%. Moreover, the fIC50 in data set [10] worked out at 11 nM; in [11], 103 nM; in data set [12], 21 nM. For the same compound, the MTD at 336 h in data set [13] is > 60 mg/kg/day. Besides, in data set [14], the Ratio stood at 31. The Activity entry in [15], in data set [16] and in data set [17] was “Non-toxic” each time. Also, in [18], the fCmax was found to be 86 nM. For the same compound, the fAUC in [19] was found to be 0.843 µM·h. For the same compound, the Papp A→B in [20] was determined as 27 ×10⁻⁶ cm/s. Moreover, the inhibition result in [21], in [22] and in [23] was “inactive” each time.

The record behind these values is ChEMBL document CHEMBL3393009 (J Med Chem, 2015).
